According to paper PMC6286650 (EBioMedicine, 2018):
Values belong to the compound of their own block, whether it stands above or below them.

Tests used:
[1] = system: F-actin; experiment: F-actin fluorescence under actin inhibitor; type: cell-based
[2] = system: transgelin (−/−) mice; experiment: Isoproterenol-induced myocardial ischemia model in transgelin; type: in vivo; settings: 10 mg/kg
Method in brief: (§1)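 Wild-type C57 or cre-lox transgelin knockout C57/BL6 mice, 24 per genotype, were split into normal, model and two treatment groups. Test compound was given orally at 10 mg/kg daily for one week; normal and model groups got saline. On day 5, isoproterenol 3 mg/kg i.p. was given (saline for normal group). After day 7, mice were anaesthetized with chloral hydrate for a three-needle-electrode ECG on a 40–42 °C pad.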

[3] = system: actin; experiment: Multi-angle light scattering of actin aggregation; type: biochemical; settings: in presence of transgelin
[4] = system: HVSMCs; type: cell-based, human; settings: 10 μM
[5] = system: CASMCs; experiment: Cell contraction and F-actin formation in CASMCs; type: cell-based; settings: 10 μM
Method in brief: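 Coronary artery smooth muscle cells came from primary culture in DMEM with 10% foetal bovine serum. They were treated with test compound at 10 μM, and relative cell length and F-actin formation were assessed against untreated control.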

[6] = system: actin; experiment: Hypoxia-induced actin degradation, fluorescence intensity; type: cell-based; settings: hypoxic group 264
[7] = system: transgelin and actin; type: binding; settings: disregarding the effect of SAA
[8] = system: actin; type: biochemical; settings: actin/transgelin plus compound
[9] = system: F-actin; experiment: F-actin features in cells; type: cell-based, human; settings: versus control group
[10] = target: transgelin (Homo sapiens, UniProt Q01995); experiment: Biacore; settings: Biacore binding to transgelin, 25 °C, CM5 chip, NA = no activity
Method in brief: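 CM5 chip at 25 °C with PBS-EP running buffer. Transgelin was amine-coupled by EDC/NHS, the same way as actin (0.4 mg/mL in 10 mM phosphate pH 7.4, 12 min, then 1 M ethanolamine pH 8.5; about 4000 RU). Test compound was run over protein and blank channels at 0–25 uM at 20 μL/min. Association 3 min, dissociation 300 s; regeneration with 10 mM glycine-HCl pH 2.5.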

[11] = system: C57 wild type mice; experiment: Isoproterenol-induced myocardial ischemia model in wild type mice; type: in vivo
Method in brief: as §1

[12] = system: isolated myocardial tissue; experiment: Stimulation of isolated myocardial tissue
[13] = isoproterenol-treated model group, ISO 3 mg/kg i.p.

transgelin, sequence (Q01995 whole entry): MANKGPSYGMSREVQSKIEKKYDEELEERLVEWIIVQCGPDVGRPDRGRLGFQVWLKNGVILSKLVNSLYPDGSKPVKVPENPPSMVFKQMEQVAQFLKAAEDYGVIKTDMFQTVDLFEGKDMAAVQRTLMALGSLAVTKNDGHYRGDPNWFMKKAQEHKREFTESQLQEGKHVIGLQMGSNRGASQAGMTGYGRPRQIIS

Compound: CC[C@]1(O)C[C@H]2CN(CCc3c([nH]c4ccccc34)[C@@](C(=O)OC)(c3cc4c(cc3OC)N(C=O)[C@H]3[C@@](O)(C(=O)OC)[C@H](OC(C)=O)[C@]5(CC)C=CCN6CC[C@]43[C@@H]65)C2)C1 [vincristine, reference compound]
- F-actin fluorescence intensity ([1]; vincristine alone, control 395): 139

- Protein binding signal of transgelin and actin when SAA was added [7]: 1.3 times
- Kd [10]: 7.11 µM
Compound: O=C(/C=C/c1ccc(O)c(O)c1/C=C/c1ccc(O)c(O)c1)O[C@H](Cc1ccc(O)c(O)c1)C(=O)O [SAA, salvianolic acid A]
- CK, CK-MB, AST and LDH levels relative to transgelin (−/−) MI model group [2]: not significantly changed
- Therapeutic effect on myocardial ischemia [2]: no therapeutic effect
- Polymerization (aggregation) of actin [3]: further enhanced
- Co-localization of transgelin and actin ([4]; control approximately 57%): 78%
- Average length of VSMCs ([4]; control approximately 90 μm): ~80 μm
- F-actin fluorescence intensity ([1]; co-treatment with vincristine, vincristine alone 139): 373
- Relative length of CASMCs [5]: declined
- Actin fluorescence intensity [6]: 453
- Actin polymerization [8]: marked increase in actin polymerization
- F-actin area, F-actin percentage area, total F-actin length and average F-actin length [9]: increased
- Heart infarction ratio ([11]; 10 mg/kg oral daily for 7 days, wild type MI mice 11.2%): 4%
- Stimulation effect on isolated myocardial tissue [12]: no stimulation effect

- Serum CK level compared to normal group [11, 13]: 166% ± 14%
- Serum CK-MB level compared to normal group [11, 13]: 165% ± 24%
- Serum LDH level compared to normal group [11, 13]: 174% ± 14%
Compound: CC(C)NCC(O)c1ccc(O)c(O)c1 (stereo not shown) [isoproterenol]
- Serum AST level compared to normal group [11, 13]: 237% ± 19%
